Assay outcomes as filed in PubChem BioAssay.
CAL PDZ FP-1: untagged CAL PDZ binding inhibitors, primary screen, biochemical, fluorescence polarization, HTS; Golgi-associated PDZ and coiled-coil motif-containing protein (Homo sapiens), Q9HD26; purified CAL PDZ, TMR-peptide fluorescence polarization, 1 h; inhibition, % at 24.9 µM; AID 602252, 2012; actives 0.92% (n = 300,000);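 active = mean inhibition of at least 30% with at least half of replicates also reaching 30%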;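 note: 0% = DMSO neutral control and 100% = excess unlabeled competitor peptide PRC23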
Keap1 Nrf2 FP: Keap1-Nrf2 protein-protein interaction inhibitors, primary screen, biochemical, fluorescence polarization, single point. Keap1 Kelch-Nrf2 peptide fluorescence polarization, 1536-well. inhibition, % at 9.4 µM. actives 0.15% (n = 340,000); in the data active = inhibition above about 12%;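 note: human Keap1 Kelch domain with fluorescein labeled Nrf2 9mer peptide probe; 0% = neutral control wells and 100% = peptide positive control; higher means more block of Keap1 binding to Nrf2 peptide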
Target sequence (Q14145 whole entry, looked up, the tested form may be a part): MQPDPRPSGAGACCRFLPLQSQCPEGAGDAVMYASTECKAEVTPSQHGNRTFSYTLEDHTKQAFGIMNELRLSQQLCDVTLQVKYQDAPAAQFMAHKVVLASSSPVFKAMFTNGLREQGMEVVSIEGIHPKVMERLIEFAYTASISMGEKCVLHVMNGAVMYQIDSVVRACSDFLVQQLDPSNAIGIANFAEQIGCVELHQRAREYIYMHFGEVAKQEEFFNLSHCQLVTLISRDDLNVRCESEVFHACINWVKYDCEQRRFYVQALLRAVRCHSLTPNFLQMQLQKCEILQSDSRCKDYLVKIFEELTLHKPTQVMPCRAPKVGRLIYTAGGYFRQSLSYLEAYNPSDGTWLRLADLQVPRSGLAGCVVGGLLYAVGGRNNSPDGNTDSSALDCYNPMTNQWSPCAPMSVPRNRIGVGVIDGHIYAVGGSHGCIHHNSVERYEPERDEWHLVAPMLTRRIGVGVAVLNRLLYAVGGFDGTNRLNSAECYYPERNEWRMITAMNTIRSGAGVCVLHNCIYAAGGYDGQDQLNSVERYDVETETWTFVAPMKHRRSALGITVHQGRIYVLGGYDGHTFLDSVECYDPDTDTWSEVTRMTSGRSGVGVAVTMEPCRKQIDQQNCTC
LANA DNA inh: inhibitors of KSHV C-LANA binding to DNA, primary screen, biochemical, fluorescence polarization, FAM-LBS DNA, MBP-C-LANA, single point | inhibition, % at 9 µM | actives 0.078% (n = 340,000) | AID 504423, 2011;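 active = highest replicate inhibition at or above 60% at 9 µM, even if other replicates fall short; inactive = all replicates below 60% inhibition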;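 note: 0% = neutral control wells and 100% = 4 µM acridine orange control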
cardiac RTF act: cardiac RTF calcium sensitivity activators, primary screen, biochemical, IANBD-TnC fluorescence, EC20 calcium; activation, % at 7.2 µM; actives 0.24% (n = 340,000); IANBD-labeled TnC RTF fluorescence at EC20 calcium; 0% EC20 calcium, 100% full calcium;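 active = activation above the mean over all tested compounds plus 3 SD, cut at about 30% in these data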;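 note: rise in fluorescence read as greater calcium sensitivity of cardiac thin filaments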
RTF Ca sens inh: cardiac RTF calcium sensitivity inhibitors, primary screen, biochemical, IANBD-TnC fluorescence, EC70 calcium | Troponin I, cardiac muscle (Homo sapiens) + Troponin T, cardiac muscle (Homo sapiens) + … | IANBD-labeled cardiac RTF, Ca2+ fluorescence | inhibition, % at 7.15 µM | actives 0.12% (n = 340,000);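 active = inhibition above the mean inhibition of all tested compounds plus 3 SD, cut at about 17% in these data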;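 note: assay run at fixed EC70 calcium of 1.6 mM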
CAL PDZ FP-2: CAL PDZ peptide-binding inhibitors, primary screen, biochemical, fluorescence polarization, Cer-tagged CAL PDZ, HTS | Golgi-associated PDZ and coiled-coil motif-containing protein (Homo sapiens), Q9HD26 | purified CAL PDZ, TMR-peptide fluorescence polarization, 1 h | inhibition, % at 20 µM | actives 0.02% (n = 330,000) | AID 504414, 2011;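 active = highest replicate inhibition of at least 40%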;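 note: plate controls were DMSO neutral control wells for no effect and unlabeled competitor peptide control wells for full effect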
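Control set: unlabelled peptide and DMSO controls / Material: purified CerCALP PDZ construct / Timing: 1 h incubation at room temperature before polarization reading / Doses: 20 µM, one dose / Detection: fluorescence polarization (mP)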
The depositor's hits bear a star; i = inactive; · = no result given; + = active, no number. Rows were chosen to be rich in hits. Some 1.3% of all compounds tested hit in one or more screens of this group.

SMILES	CAL PDZ FP-1	Keap1 Nrf2 FP	LANA DNA inh	cardiac RTF act	RTF Ca sens inh	CAL PDZ FP-2
CN1CCN(c2nc3c(c(=O)[nH]c(=O)n3C)n2Cc2ccccc2F)CC1	51*	3	2	4	-11	-1
O=C(C[N+]1(CC#Cc2ccccc2)CCOCC1)c1ccccc1	49*	1	-2	-1	4	-1
O=S1(=O)CCOC[C@H](CC2CCCCC2)N1Cc1ccccc1Br	-2	-5	-1	13	-2	0
Cc1ccc(S(=O)(=O)N2[C@@H](c3ccc(Br)cc3)C(C(=O)O)=C[C@H]2C(C)(C)C)cc1	2	1	1	-5	3	0
O=C(Nc1ccc2c(c1)OCO2)C1CC(c2cccc(Br)c2)=NO1 (centres undefined)	42*	-1	3	-2	-7	·
O=C(CN1C(=O)NC(Cc2c[nH]c3ccccc23)C1=O)NC1CCCCC1 (centres undefined)	1	-1	0	1	-11	-1
O=C(OCCN1C(=O)c2cccc3c(N4CCOCC4)ccc(c23)C1=O)c1ccc(Cl)cc1	-2	4	39	21	-21	0
CCC/C=N/NC(=O)c1cccc(Br)c1	86*	-3	-1	2	-1	-1
CCNC(=O)NC(=O)c1csc([N+](=O)[O-])c1	41*	-4	-1	4	-8	-1
Cc1ccc(SCC(=O)Nc2ccc3c(c2)C(=O)N(C)C3=O)cc1	179*	-1	-1	-9	3	-2
C/C(=N\NC(=O)c1cc(-c2ccccn2)nc2ccccc12)c1cccc([N+](=O)[O-])c1	-2	-6	98*	6	-1	1
CC(C)CN1CCC(=O)N(CCSc2ccccc2)CC1	-2	0	-2	-1	-6	-2
CC(C)CNS(=O)(=O)c1ccc(CCC(=O)NC2CCCCC2)cc1	·	6	-3	1	-3	1
COc1ccc(C)cc1-n1c(=O)c2ccccc2c2ccccc2c1=O	+	-3	-1	0	-6	-1
c1ccc(C2=NNC(c3ccccn3)=NN2)nc1	-3	-4	0	0	-8	-3
Cc1ccccc1NC(=S)N1CCN(c2ccccc2)CC1	-2	0	-3	-3	-9	0
CCCCCn1nc(C(=O)N(CC(C)C)c2c(N)n(CCCC)c(=O)[nH]c2=O)c2ccccc2c1=O	11	-1	-1	6	-8	-2
COc1ccc(/C=C/C(=O)OCC(=O)Nc2ccc(S(N)(=O)=O)cc2)cc1OC	45*	2	-1	0	3	-1
COc1ccccc1C(=O)Oc1ccc2c(c1)O/C(=C\c1ccncc1)C2=O	1	2	6	35*	-55	-1
CCCn1c(N)c(N(CCOC)C(=O)c2ccccc2F)c(=O)[nH]c1=O	-3	-3	-1	-6	-15	1
CCOc1cc(N(CC)CC)ccc1/C=C(/C#N)c1nc2ccccc2[nH]1	43*	-3	-1	106*	-173	1
CCC(=O)c1ccc(OCC(=O)OCC(=O)c2cc(C)n(CC3CCCO3)c2C)cc1 (centres undefined)	-2	4	-4	3	-2	1
COC(=O)CC1C(=O)NCCN1C(=O)c1ccc([N+](=O)[O-])cc1 (centres undefined)	70*	6	1	-3	-4	-1
C[N+](C)(CC#N)C/C=C\c1ccccc1	76*	-4	2	0	-8	0
CCN(CC)CCNc1ncnc2c1sc1nc(N3CCOCC3)c3c(c12)CCCC3	-12	-1	-11	-4	9	-7
SMILES	CAL PDZ FP-1	Keap1 Nrf2 FP	LANA DNA inh	cardiac RTF act	RTF Ca sens inh	CAL PDZ FP-2
COc1cccc2c1C(=N)c1c(O)c3c(c(O)c1C2=O)CC(O)(C(C)=O)CC3OC1CC(N)C(O)C(C)O1 (centres undefined)	-5	5	4	-1	-12	4
CCCCNS(=O)(=O)c1ccc2nc(SCC(=O)Nc3sccc3C#N)[nH]c2c1	35*	-4	-1	3	4	·
O=[N+]([O-])c1ccc(Sc2cccc[n+]2[O-])c2nonc12	-1	20*	19	6	-6	-1
COCC(=O)Nc1nc2ccc(C)cc2s1	-4	-2	1	0	11	0
CC(C)c1ccc(C2/C(=C(/O)c3ccc(F)cc3)C(=O)C(=O)N2CCCN2CCOCC2)cc1 (centres undefined)	-5	-3	6	2	2	-1
N#C/C(N=Nc1ccccc1O)=N\Nc1ccccc1O	-4	-1	0	-5	-21	2
Fc1cccc(Cc2noc(CN3CCSCC3)n2)c1	57*	-1	-2	1	-15	-1
FC(F)(F)c1cccc(Cc2noc(CN3CCSCC3)n2)c1	0	-4	0	-6	-3	-2
COc1ccc(OCC(=O)Nc2ccc3c(c2)nc(CN2CCCC2)n3C)cc1	58*	6	2	-1	-7	-1
COc1ccccc1NCCC(=O)O	-2	1	-13	1	6	-1
CN(C(=O)COC(=O)Cc1c(F)cccc1Cl)c1c(N)n(Cc2ccccc2)c(=O)[nH]c1=O	-2	3	-2	-1	-3	0
CCOC(=O)CSc1nnc(-c2ccccc2)o1	1	-3	0	-2	-4	1
CCOC(=O)/C(=C/C=C1\Sc2cc(OCC)c(OCC)cc2N1CC)C(C)=O	-1	-460	-92	534*	i	1
CCOC(=O)Cn1c(=O)oc2cc(S(=O)(=O)N(C)Cc3ccccc3)ccc21	76*	-8	0	6	-12	0
